Compound activity as filed in PubChem.
A selection: hits, their analogues and other compounds. The true share with any hit is near 3.5%.
MrgX1 ag – agonists of human MrgX1 receptor; Q96LB2; MrgX1-HEK293 cells, Fluo-4 calcium fluorescence, agonist mode; stronger effect = higher value; B-score at 10 µM; hit rate 0.44% among 310,000;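 active = calcium response B-score plate-corrected fluorescence ratio at least 3 library SD, with starting fluorescence B-score inside 5 SD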
Target sequence (Q96LB2 whole entry, looked up): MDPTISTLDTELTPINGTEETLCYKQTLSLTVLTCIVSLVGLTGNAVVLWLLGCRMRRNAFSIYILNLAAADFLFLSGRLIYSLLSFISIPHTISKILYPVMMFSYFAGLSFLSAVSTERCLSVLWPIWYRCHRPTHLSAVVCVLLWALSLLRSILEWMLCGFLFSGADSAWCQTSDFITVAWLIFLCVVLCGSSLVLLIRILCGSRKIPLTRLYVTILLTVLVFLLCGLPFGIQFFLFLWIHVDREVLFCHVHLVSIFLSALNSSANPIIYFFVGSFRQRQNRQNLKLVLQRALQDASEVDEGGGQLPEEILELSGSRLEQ
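Test system: Stable human MrgX1 HEK293 cell line | Schedule: Overnight plating before 1 h dye loading | Read-out basis: Baseline-normalised fluorescence change ratio, B-scored | Detection: Kinetic calcium dye fluorescence, Fluo-4 NW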
MrgX1 antag – antagonists of human MrgX1 receptor. Q96LB2. MRGX1-HEK293 calcium flux, Fluo-4, BAM8-22 antagonism; stronger effect = lower value. B-score at 10 µM. hit rate 1.3% among 310,000. AID 588676;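 active = calcium-response B-score plate-corrected more than 3 library SD below zero, starting fluorescence within 5 deviations, no agonist response on first addition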;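 note: peak minus trough fluorescence over baseline after final BAM8-22 challenge near maximal dose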
RGS4 pot – potentiators or activators of RGS4 | HEK293 M3R/inducible RGS4, carbachol calcium flux Fluo4; stronger effect = lower value | B-score at 10 µM | hit rate 0.92% among 310,000;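 active = B-score of the integrated calcium signal more than 4 SD below the library mean, with starting fluorescence not abnormally high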;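 note: negative B-score means reduced calcium response which marks RGS4 activation or potentiation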
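Test system: HEK293 cells with stable M3R and inducible RGS4; also added: carbachol at ECmax as muscarinic agonist stimulus; schedule: dye loading 30 min 37 °C, buffer rest 30 min RT; technique: kinetic calcium fluorescence imaging with Fluo4-AM dye, 2 µM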
RGS4 block – human RGS4 inhibition; HEK293 M3R/RGS4 inducible, Fluo-4 calcium flux; stronger effect = higher value; triggered by carbachol at its EC20; P49798; AID 463165; hit rate 0.45% among 310,000; B-score at 10 µM;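 active = B-score, a plate-corrected calcium signal, over three deviations above library mean, with baseline fluorescence within five deviations of library mean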;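 note: RGS4 expression induced by doxycycline in cells with stable M3 receptor; B-score is computed from the integrated fluorescence ratio over baseline after carbachol; higher B-score means a larger calcium signal and so more RGS4 inhibition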
Target sequence (P49798 whole entry, looked up): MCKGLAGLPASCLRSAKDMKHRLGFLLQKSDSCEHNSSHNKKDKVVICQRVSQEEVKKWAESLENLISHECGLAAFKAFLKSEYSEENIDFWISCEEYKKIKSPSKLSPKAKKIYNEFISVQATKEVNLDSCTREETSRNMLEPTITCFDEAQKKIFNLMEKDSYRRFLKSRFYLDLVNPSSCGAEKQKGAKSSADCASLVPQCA
MrgX1 PAM – allosterically activates human MrgX1 receptor signaling. Q96LB2. MrgX1-HEK293, Fluo-4 calcium flux, FDSS; stronger effect = higher value. B-score at 10 µM. hit rate 0.63% among 310,000;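 active = plate-corrected calcium response at least 3 library SD above typical, normal starting fluorescence, not activating the receptor alone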;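 note: compound read alongside a low EC10 to EC30 dose of BAM8-22 agonist; peak minus trough fluorescence over baseline measured at the second addition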
MrgX1 ant reconf – human MrgX1 receptor antagonism, re-confirmation screen | shares compounds with MrgX1 antag | MrgX1-HEK293, BAM8-22 calcium flux, Fluo-4; stronger effect = lower value | remaining BAM8-22 calcium response % of control (stronger effect = lower value), % at 10 µM | hit rate 19% among 2,300 | AID 602420;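 active = remaining agonist calcium response no higher than 100% minus 3 SD of agonist-only control wells, with starting fluorescence near control levels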;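 note: agonist BAM8-22 given at a near maximal EC90 to ECmax level; peak minus minimum fluorescence divided by baseline after agonist addition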
HEK293 Ca flux – activity in parental HEK293 cells lacking MrgX1; shares compounds with MrgX1 antag; Fluo-4 calcium fluorescence, FDSS; fluorescence ratio F(max-min)/F0 at 10 µM; hit rate 2% among 4,000;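 active = duplicate-averaged calcium fluorescence ratio at least three times the standard deviation of buffer wells, a nonspecific response in parental cells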
HEK293 Ca counter – activity in parental HEK293 cells without MrgX1. AID 624114. hit rate 0.4% among 4,000. parental HEK293 calcium flux, Fluo-4 fluorescence ratio; stronger effect = higher value. fluorescence ratio F(max-min)/F0 at 10 µM. shares compounds with MrgX1 antag;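 active = calcium fluorescence ratio, averaged over duplicates, at least 3 SD of the buffer-well ratio, meaning a nonspecific response in receptor-free cells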;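 note: untransfected parental HEK293 lacking MrgX1 used as counterscreen for MrgX1 allosteric activators; fluorescence change taken during the second addition on a kinetic imager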
HEK293 Ca cntr2 – activity in parental HEK293 cells lacking MrgX1 receptor. Fluo-4 calcium fluorescence (FDSS); stronger effect = higher value. hit rate 8.7% among 4,000. fluorescence ratio F(max-min)/F0 at 10 µM. shares compounds with MrgX1 antag;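 active = calcium fluorescence ratio at least three times the spread of buffer wells, meaning a non-specific response in parental cells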
* hit, by the source's call.

Results for CC(=O)NS(=O)(=O)c1ccc(NC(=S)NC(=O)Cc2ccccc2)cc1 ?
MrgX1 ag: inactive; MrgX1 antag: -6.1*; RGS4 pot: inactive; RGS4 block: inactive; MrgX1 PAM: inactive; MrgX1 ant reconf: inactive; HEK293 Ca flux: inactive; HEK293 Ca counter: inactive; HEK293 Ca cntr2: inactive

Results for COc1ccccc1/C=C/C=C(\C#N)C(=O)NC(C)c1ccccc1 (stereo not given) ?
MrgX1 ag: inactive; MrgX1 antag: inactive; RGS4 pot: inactive; RGS4 block: inactive; MrgX1 PAM: inactive

Results for COC(=O)COc1cccc2c(=O)n(CC(=O)N3CCCc4ccccc43)ccc12 ?
MrgX1 ag: inactive; MrgX1 antag: -8.9*; RGS4 pot: inactive; RGS4 block: inactive; MrgX1 PAM: inactive; MrgX1 ant reconf: inactive; HEK293 Ca flux: inactive; HEK293 Ca counter: inactive; HEK293 Ca cntr2: inactive

What do the screens show for `Cc1nnc(SCC(=O)N(Cc2ccccc2)C(C)(C)C)[nH]c1=O`?
MrgX1 ag: inactive; MrgX1 antag: -4.6*; RGS4 pot: inactive; RGS4 block: inactive; MrgX1 PAM: inactive; MrgX1 ant reconf: inactive; HEK293 Ca flux: inactive; HEK293 Ca counter: inactive; HEK293 Ca cntr2: inactive

What do the screens show for `O=S1(=O)CCOC[C@H](c2ccccc2)N1Cc1ccccc1F`?
MrgX1 ag: inactive; MrgX1 antag: -6.5*; RGS4 pot: inactive; RGS4 block: inactive; MrgX1 PAM: inactive; MrgX1 ant reconf: inactive; HEK293 Ca flux: inactive; HEK293 Ca counter: inactive; HEK293 Ca cntr2: inactive

What do the screens show for `O=C(Nc1ccc(-c2ccccc2)cc1)c1ccccc1`?
MrgX1 ag: inactive; MrgX1 antag: inactive; RGS4 pot: inactive; RGS4 block: inactive; MrgX1 PAM: inactive

Results for Cc1ccc2c(c1)COc1c3ccc(C(=O)N[C@@H](CO)C(C)C)cc3nn1-2 ?
MrgX1 ag: inactive; MrgX1 antag: -5.7*; RGS4 pot: inactive; RGS4 block: inactive; MrgX1 PAM: inactive; MrgX1 ant reconf: inactive; HEK293 Ca flux: inactive; HEK293 Ca counter: inactive; HEK293 Ca cntr2: inactive

How did O=C(c1cc(C(=O)N2CCOCC2)c2nc3ccccc3n2c1)c1cc(Cl)cc(Cl)c1O do in these assays?
MrgX1 ag: inactive; MrgX1 antag: inactive; RGS4 pot: inactive; RGS4 block: inactive; MrgX1 PAM: inactive

What do the screens show for `CCC(=O)NC(=S)NNC(=O)c1ccc([N+](=O)[O-])cc1`?
MrgX1 ag: inactive; MrgX1 antag: inactive; RGS4 pot: inactive; RGS4 block: inactive; MrgX1 PAM: inactive

What do the screens show for `Cc1ccc(NC(=O)Nc2nnc(-c3ccncc3)s2)cc1C`?
MrgX1 ag: inactive; MrgX1 antag: -6.1*; RGS4 pot: inactive; RGS4 block: inactive; MrgX1 PAM: inactive; MrgX1 ant reconf: 64%*; HEK293 Ca flux: inactive; HEK293 Ca counter: inactive; HEK293 Ca cntr2: inactive

What do the screens show for `O=C(Nc1ccnn1C1CCN(C(=O)Cc2cccc(Cl)c2)CC1)C1CC1`?
MrgX1 ag: inactive; MrgX1 antag: inactive; RGS4 pot: inactive; RGS4 block: inactive; MrgX1 PAM: inactive

How did O=c1[nH]c(C(F)(F)F)nc2c1nnn2Cc1ccccc1F do in these assays?
MrgX1 ag: inactive; MrgX1 antag: -5.2*; RGS4 pot: inactive; RGS4 block: inactive; MrgX1 PAM: inactive; MrgX1 ant reconf: inactive; HEK293 Ca flux: inactive; HEK293 Ca counter: inactive; HEK293 Ca cntr2: inactive

How did Clc1cccc2c1CCN(Cc1nc(-c3cnccn3)no1)C2 do in these assays?
MrgX1 ag: inactive; MrgX1 antag: inactive; RGS4 pot: inactive; RGS4 block: inactive; MrgX1 PAM: inactive

How did O=C(O)C1CCC(Cn2c(SCc3cc(=O)n4cc(Cl)ccc4n3)nc3ccsc3c2=O)CC1 (stereo not given) do in these assays?
MrgX1 ag: inactive; MrgX1 antag: inactive; RGS4 pot: inactive; RGS4 block: inactive; MrgX1 PAM: inactive

What do the screens show for `O=C(Nc1ccccc1O)C(c1ccccc1)c1ccccc1`?
MrgX1 ag: inactive; MrgX1 antag: -5.1*; RGS4 pot: inactive; RGS4 block: inactive; MrgX1 PAM: inactive; MrgX1 ant reconf: 76%*; HEK293 Ca flux: inactive; HEK293 Ca counter: inactive; HEK293 Ca cntr2: inactive

What do the screens show for `C=CCNC(=O)c1ccc(C(=O)c2ccccc2)cc1`?
MrgX1 ag: inactive; MrgX1 antag: inactive; RGS4 pot: inactive; RGS4 block: inactive; MrgX1 PAM: inactive

Results for COc1cccc(N=C2NC(=O)/C(=C/c3cc([N+](=O)[O-])ccc3O)S2)c1 ?
MrgX1 ag: inactive; MrgX1 antag: -11*; RGS4 pot: inactive; RGS4 block: inactive; MrgX1 PAM: inactive; MrgX1 ant reconf: inactive; HEK293 Ca flux: inactive; HEK293 Ca counter: inactive; HEK293 Ca cntr2: inactive

Results for O=C(N[C@@H](Cc1ccccc1)C(=O)OCc1ccccc1)c1nc[nH]c1C(=O)N1CCc2ccccc2C1 ?
MrgX1 ag: inactive; MrgX1 antag: inactive; RGS4 pot: inactive; RGS4 block: inactive; MrgX1 PAM: inactive

How did COc1ccc(-n2nc3c(c2NC(=O)COc2cccc(OC)c2)CS(=O)(=O)C3)cc1 do in these assays?
MrgX1 ag: inactive; MrgX1 antag: -7.5*; RGS4 pot: inactive; RGS4 block: inactive; MrgX1 PAM: inactive; MrgX1 ant reconf: inactive; HEK293 Ca flux: inactive; HEK293 Ca counter: inactive; HEK293 Ca cntr2: inactive

How did C=CCn1c(SCC(=O)Nc2cc(C)on2)nnc1C1COc2ccccc2O1 (stereo not given) do in these assays?
MrgX1 ag: inactive; MrgX1 antag: -6.1*; RGS4 pot: inactive; RGS4 block: inactive; MrgX1 PAM: inactive; MrgX1 ant reconf: 85%*; HEK293 Ca flux: inactive; HEK293 Ca counter: inactive; HEK293 Ca cntr2: inactive

How did Cc1ccc2oc(C(=O)Nc3nonc3C)c(C)c2c1 do in these assays?
MrgX1 ag: inactive; MrgX1 antag: inactive; RGS4 pot: inactive; RGS4 block: inactive; MrgX1 PAM: inactive

What do the screens show for `Cc1nn2c3c(cnc2c1-c1ccccc1)C(=O)CC(c1ccccc1)C3` (stereo not given)?
MrgX1 ag: inactive; MrgX1 antag: -5*; RGS4 pot: inactive; RGS4 block: inactive; MrgX1 PAM: inactive; MrgX1 ant reconf: inactive; HEK293 Ca flux: inactive; HEK293 Ca counter: inactive; HEK293 Ca cntr2: inactive
